From ChEMBL document CHEMBL4138082 (Eur J Med Chem, 2017)
Calls of active or inactive are those of the source. The rule behind the calls is not given here.

Key:
[1] = test system: HepG2; assay: Induction of apoptosis in human HepG2 cells assessed as viable cells at 0.125 uM after 48 hrs by Annexin V-APC/7-AAD staining based flow cytometry (reference value: 91.07%); type: functional; conditions: HepG2, 48 h, read-out: Activity
[2] = test system: HepG2; assay: Induction of apoptosis in human HepG2 cells assessed as early apoptotic cells at 0.0625 uM after 48 hrs by […] based flow cytometry (reference value: 3.18%); type: functional
[3] = test system: HepG2; assay: Cell cycle arrest in human HepG2 cells assessed as G2 phase accumulation at 0.0625 uM after 48 hrs in presence of hemoglobin by propidium iodide staining based flow cytometry (reference value: 10.67%); type: functional
[4] = Drug metabolism in human L02 cells assessed as NO release by measuring nitrite formation at 100 uM after 1 hr by Griess assay; type: ADME, cell-based; conditions: l02, 1 h
Procedure, shortened: (§1)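 HepG-2 or L-02 cells were exposed to 100 µM of each compound for 60 min and then harvested. Lysates were mixed with Griess reagent for 10 min at 37 °C and absorbance was read at 550 nm. NO release is expressed as nitrite, reported as mean ± SD of three independent experiments.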

[5] = test system: HepG2; assay: Induction of apoptosis in human HepG2 cells assessed as nuclear fragmentation at 0.0625 to 0.25 uM measured after 48 hrs by Hoechst 33258 staining based fluorescent microscopic analysis; type: functional, cell-based
[6] = test system: HepG2; assay: Induction of apoptosis in human HepG2 cells assessed as viable cells at 0.25 uM after 48 hrs by Annexin V-APC/7-AAD staining based flow cytometry (reference value: 91.07%); type: functional; conditions: HepG2, 48 h, read-out: Activity
[7] = test system: HepG2; assay: Induction of apoptosis in human HepG2 cells assessed as cell population with mitochondrial membrane potential loss at 0.125 uM measured after 48 hrs by JC-1 staining based flow cytometry (reference value: 1.49%); type: functional
Procedure, shortened: (§2)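 HepG-2 cells were exposed 48 h to 0.0625, 0.125 or 0.25 µM or to vehicle, then washed in PBS and stained with JC-1 in the dark. Red aggregate versus green monomer fluorescence was measured by flow cytometry to give the percentages of cells with healthy versus collapsed mitochondrial membrane potential.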

[8] = test system: HepG2; assay: Induction of apoptosis in human HepG2 cells assessed as necrotic cells at 0.0625 uM after 48 hrs by Annexin V-APC/7-AAD staining based flow cytometry (reference value: 2.40%); type: functional
[9] = test system: HepG2; assay: Upregulation of caspase 3 level in human HepG2 cells up to 0.25 uM after 48 hrs by Western blot method; type: functional, cell-based
[10] = Drug metabolism in human HepG2 cells assessed as NO release by measuring nitrite formation at 100 uM after 1 hr by Griess assay; type: ADME, cell-based; conditions: hepg2, 1 h; procedure, shortened: as §1
[11] = test system: HepG2; assay: Downregulation of Bcl-2 level in human HepG2 cells up to 0.25 uM after 48 hrs by Western blot method; type: functional, cell-based
Procedure, shortened: (§3)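 HepG-2 cells were exposed 48 h to 0, 0.0625, 0.125 or 0.25 µM and lysed on ice for 20 min. Equal protein loads were run on 12% SDS-PAGE and transferred to PVDF. Membranes were probed overnight at 4 °C with primary antibodies, then with HRP-conjugated secondaries, and detected by ECL chemiluminescence.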

[12] = test system: HepG2; assay: Antiproliferative activity against human HepG2 cells after 72 hrs by MTT assay; type: functional, cell-based; conditions: HepG2, 72 h
Procedure, shortened: (§4)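 MTT assay. Cells were seeded and grown 24 h at 37 °C in 5% CO2, then exposed to compound or left untreated for 72 h. MTT (5 mg/mL stock) was added for 4 h and the formazan dissolved in DMSO. OD was read at 570 nm. IC50 is the concentration giving 50% growth inhibition, reported as mean ± SD of three independent experiments. Vehicle reference was 0.1% DMSO.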

[13] = test system: HepG2; assay: Induction of apoptosis in human HepG2 cells assessed as cell population with intact mitochondrial membrane potential at 0.125 uM measured after 48 hrs by JC-1 staining based flow cytometry (reference value: 98.51%); type: functional; procedure, shortened: as §2
[14] = test system: HepG2; assay: Induction of apoptosis in human HepG2 cells assessed as late apoptotic cells at 0.125 uM after 48 hrs in presence of hemoglobin by Annexin V-APC/7-AAD staining based flow cytometry (reference value: 3.36%); type: functional
[15] = Selectivity index, ratio of IC50 for human L02 cells to IC50 for human HepG2 cells; type: toxicity; conditions: L02 cells and HepG2 cells, read-out: Ratio IC50
Procedure, shortened: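 MTT assay: cells grown 24 h at 37 °C, 5% CO2, then exposed 72 h; MTT (5 mg/mL) added for 4 h, formazan dissolved in DMSO, OD read at 570 nm. Vehicle 0.1% DMSO. Three independent experiments.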

[16] = test system: HepG2; assay: Cell cycle arrest in human HepG2 cells assessed as G2 phase accumulation at 0.125 uM after 48 hrs in presence of hemoglobin by propidium iodide staining based flow cytometry (reference value: 10.67%); type: functional
[17] = test system: HepG2; assay: Induction of apoptosis in human HepG2 cells assessed as late apoptotic cells at 0.25 uM after 48 hrs in presence of hemoglobin by Annexin V-APC/7-AAD staining based flow cytometry (reference value: 3.36%); type: functional
[18] = test system: HepG2; assay: Cell cycle arrest in human HepG2 cells assessed as G1 phase accumulation at 0.125 uM after 48 hrs by propidium iodide staining based flow cytometry (reference value: 32.74%); type: functional
Procedure, shortened: (§5)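 HepG-2 cells were plated and grown 24 h at 37 °C, then treated 48 h at 0, 0.0625, 0.125 or 0.25 µM, with 0.1% DMSO as control. Cells were fixed overnight in 70% ethanol at 4 °C, treated with RNase A and stained with propidium iodide. DNA content was measured by flow cytometry to give cell-cycle phase distribution.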

[19] = test system: PC-3; assay: Antiproliferative activity against human PC3 cells after 72 hrs by MTT assay; type: functional, cell-based; conditions: PC-3, 72 h; procedure, shortened: as §4
[20] = test system: HepG2; assay: Induction of apoptosis in human HepG2 cells assessed as cell population with mitochondrial membrane potential loss at 0.25 uM measured after 48 hrs by JC-1 staining based flow cytometry (reference value: 1.49%); type: functional; procedure, shortened: as §2
[21] = test system: HepG2; assay: Cell cycle arrest in human HepG2 cells assessed as G2 phase accumulation at 0.25 uM after 48 hrs in presence of hemoglobin by propidium iodide staining based flow cytometry (reference value: 10.67%); type: functional
[22] = test system: HepG2; assay: Induction of apoptosis in human HepG2 cells assessed as cell population with intact mitochondrial membrane potential at 0.25 uM measured after 48 hrs by JC-1 staining based flow cytometry (reference value: 98.51%); type: functional; procedure, shortened: as §2
[23] = test system: HepG2; assay: Cell cycle arrest in human HepG2 cells assessed as S phase accumulation at 0.25 uM after 48 hrs by propidium iodide staining based flow cytometry (reference value: 43.88%); type: functional; procedure, shortened: as §5
[24] = test system: HepG2; assay: Induction of apoptosis in human HepG2 cells assessed as early apoptotic cells at 0.25 uM after 48 hrs in presence of hemoglobin by Annexin V-APC/7-AAD staining based flow cytometry (reference value: 3.18%); type: functional
[25] = test system: HepG2; assay: Downregulation of pro-caspase 3 level in human HepG2 cells up to 0.25 uM after 48 hrs by Western blot method; type: functional, cell-based; procedure, shortened: as §3
[26] = test system: HepG2; assay: Induction of apoptosis in human HepG2 cells assessed as late apoptotic cells at 0.25 uM after 48 hrs by […] based flow cytometry (reference value: 3.36%); type: functional
[27] = test system: HepG2; assay: Upregulation of Bax level in human HepG2 cells up to 0.25 uM after 48 hrs by Western blot method; type: functional, cell-based

## C[C@H]1CCC/C=C/[C@@H]2C[C@H](OC(=O)CCCC(=O)OCCOc3no[n+]([O-])c3S(=O)(=O)c3ccccc3)C[C@H]2[C@H](OC(=O)CCCC(=O)OCCOc2no[n+]([O-])c2S(=O)(=O)c2ccccc2)/C=C/C(=O)O1
[1]
  viability at 0.125 µM: 63%
[2]
  Activity: 3.1%
[3]
  Activity: 7.2%
[4]
  Drug metabolism: 22.4 µM
[5]
  Activity: Active
[6]
  viability at 0.25 µM: 39.3%
[7]
  Activity: 35.45%
[8]
  Activity: 3%
[9]
  Activity: Active
[10]
  Drug metabolism: 98.5 µM
[11]
  Activity: Active
[12]
  IC50: 0.18 µM
[13]
  Activity: 64.55%
[14]
  Activity: 9.87%
[15]
  selectivity ratio: 33
[16]
  Activity: 6.22%
[17]
  Activity: 12.24%
[18]
  Activity: 31.78%
[19]
  IC50: 0.025 µM
[20]
  Activity: 60.14%
[21]
  Activity: 5.3%
[22]
  Activity: 39.86%
[23]
  Activity: 72.16%
[24]
  Activity: 8.7%
[25]
  Activity: Active
[26]
  Activity: 40.21%
[27]
  Activity: Active
